ChEMBL document CHEMBL4014276, “Diphenylurea derivatives for combating methicillin- and vancomycin-resistant Staphylococcus aureus” (Eur J Med Chem, 2017)
Values after ≈ are worked out from the molar mass of the structure shown. Active and inactive are the calls of the source. The calls are words filed in the database; no cut-off is given here.

How the values were obtained:
Assay type in all cases: functional
Staphylococcus aureus [1] = experiment: Antibacterial activity against methicillin-resistant Staphylococcus aureus USA400 NRS123 clinical isolate after 20 hrs by broth microdilution method; conditions: USA400 NRS123, 20 h
In short: (§1)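 CLSI broth microdilution in cation-adjusted Mueller Hinton broth; compounds serially diluted, triplicate samples; 37 °C, 20 h. MIC read visually as lowest concentration with no visible growth; mean of triplicate determinations reported.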

Staphylococcus aureus [2] = experiment: Antibacterial activity against Staphylococcus aureus RN4220 NRS107 clinical isolate after 20 hrs by broth microdilution method; conditions: RN4220 NRS107, 20 h; in short: as §1
Staphylococcus aureus [3] = experiment: Bactericidal activity against Staphylococcus aureus RN4220 NRS107 clinical isolate after 18 hrs by broth microdilution method; conditions: RN4220 NRS107, 18 h
In short: (§2)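 From MIC wells without visible growth, 5 uL spotted onto Tryptic soy agar, incubated 37 °C for at least 18 h; MBC taken as lowest concentration giving 99.9% growth inhibition.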

Staphylococcus aureus [4] = experiment: Bactericidal activity against methicillin-resistant Staphylococcus aureus USA400 NRS123 clinical isolate after 18 hrs by broth microdilution method; conditions: USA400 NRS123, 18 h; in short: as §2
Staphylococcus aureus [5] = experiment: Antibacterial activity against methicillin-resistant Staphylococcus aureus USA100 NRS382 clinical isolate after 20 hrs by broth microdilution method; conditions: USA100 NRS382, 20 h; in short: as §1
Staphylococcus aureus [6] = experiment: Bactericidal activity against methicillin-resistant Staphylococcus aureus USA100 NRS382 clinical isolate after 18 hrs by broth microdilution method; conditions: USA100 NRS382, 18 h; in short: as §2
Staphylococcus aureus [7] = experiment: Antibacterial activity against methicillin-resistant Staphylococcus aureus USA200 NRS383 clinical isolate after 20 hrs by broth microdilution method; conditions: USA200 NRS383, 20 h; in short: as §1
Staphylococcus aureus [8] = experiment: Bactericidal activity against methicillin-resistant Staphylococcus aureus USA200 NRS383 clinical isolate after 18 hrs by broth microdilution method; conditions: USA200 NRS383, 18 h; in short: as §2
Staphylococcus aureus [9] = experiment: Antibacterial activity against methicillin-resistant Staphylococcus aureus USA300 NRS384 clinical isolate after 20 hrs by broth microdilution method; conditions: USA300 NRS384, 20 h; in short: as §1
Staphylococcus aureus [10] = experiment: Bactericidal activity against methicillin-resistant Staphylococcus aureus USA300 NRS384 clinical isolate after 18 hrs by broth microdilution method; conditions: USA300 NRS384, 18 h; in short: as §2
Staphylococcus aureus [11] = experiment: Antibacterial activity against vancomycin-resistant Staphylococcus aureus VRSA4 after 20 hrs by broth microdilution method; conditions: VRSA4, 20 h; in short: as §1
Staphylococcus aureus [12] = experiment: Bactericidal activity against vancomycin-resistant Staphylococcus aureus VRSA4 after 18 hrs by broth microdilution method; conditions: VRSA4, 18 h; in short: as §2
Staphylococcus aureus [13] = experiment: Antibacterial activity against vancomycin-resistant Staphylococcus aureus VRSA10 after 20 hrs by broth microdilution method; conditions: VRSA10, 20 h; in short: as §1
Staphylococcus aureus [14] = experiment: Bactericidal activity against vancomycin-resistant Staphylococcus aureus VRSA10 after 18 hrs by broth microdilution method; conditions: VRSA10, 18 h; in short: as §2
Staphylococcus aureus [15] = experiment: Antibacterial activity against methicillin-resistant Staphylococcus aureus USA400 NRS123 clinical isolate preincubated followed by bacterial subculturing for 2 weeks
Staphylococcus aureus [16] = experiment: Antibacterial activity against methicillin-resistant Staphylococcus aureus USA100 NRS382 clinical isolate preincubated followed by bacterial subculturing for 2 weeks
Staphylococcus aureus [17] = experiment: Antibacterial activity against methicillin-resistant Staphylococcus aureus USA200 NRS383 clinical isolate preincubated followed by bacterial subculturing for 2 weeks
Staphylococcus aureus [18] = experiment: Antibacterial activity against methicillin-resistant Staphylococcus aureus USA300 NRS384 clinical isolate preincubated followed by bacterial subculturing for 2 weeks

Compound	MIC (Staphylococcus aureus [1])	MIC (Staphylococcus aureus [2])	MBC (Staphylococcus aureus [3])	MBC (Staphylococcus aureus [4])	MIC (Staphylococcus aureus [5])	MBC (Staphylococcus aureus [6])	MIC (Staphylococcus aureus [7])	MBC (Staphylococcus aureus [8])	MIC (Staphylococcus aureus [9])	MBC (Staphylococcus aureus [10])	MIC (Staphylococcus aureus [11])	MBC (Staphylococcus aureus [12])	MIC (Staphylococcus aureus [13])	MBC (Staphylococcus aureus [14])	Activity (Staphylococcus aureus [15])	Activity (Staphylococcus aureus [16])	Activity (Staphylococcus aureus [17])	Activity (Staphylococcus aureus [18])
C/C(=N\NC(=N)N)c1ccc(NC(=O)c2cc(-c3ccccc3)n(C)n2)cc1	> 32 µg/mL	–	–	–	–	–	–	–	–	–	–	–	–	–	–	–	–	–
C/C(=N\NC(=N)N)c1ccc(NC(=O)Nc2ccc(OCC(C)C)cc2)cc1	8 µg/mL (≈ 20.9 µM)	4 µg/mL (≈ 10.5 µM)	4 µg/mL (≈ 10.5 µM)	16 µg/mL (≈ 41.8 µM)	8 µg/mL (≈ 20.9 µM)	8 µg/mL (≈ 20.9 µM)	4 µg/mL (≈ 10.5 µM)	4 µg/mL (≈ 10.5 µM)	4 µg/mL (≈ 10.5 µM)	8 µg/mL (≈ 20.9 µM)	4 µg/mL (≈ 10.5 µM)	8 µg/mL (≈ 20.9 µM)	4 µg/mL (≈ 10.5 µM)	8 µg/mL (≈ 20.9 µM)	Active	Active	Active	Active
CCCOc1ccc(NC(=O)Nc2ccc(/C(C)=N/NC(=N)N)cc2)cc1	4 µg/mL (≈ 10.9 µM)	8 µg/mL (≈ 21.7 µM)	8 µg/mL (≈ 21.7 µM)	16 µg/mL (≈ 43.4 µM)	8 µg/mL (≈ 21.7 µM)	8 µg/mL (≈ 21.7 µM)	8 µg/mL (≈ 21.7 µM)	16 µg/mL (≈ 43.4 µM)	8 µg/mL (≈ 21.7 µM)	16 µg/mL (≈ 43.4 µM)	8 µg/mL (≈ 21.7 µM)	8 µg/mL (≈ 21.7 µM)	8 µg/mL (≈ 21.7 µM)	16 µg/mL (≈ 43.4 µM)	Active	Active	Active	Active
C/C(=N\NC(=N)N)c1ccc(NC(=O)Nc2nc3ccccc3s2)cc1	10 µg/mL (≈ 27.2 µM)	–	–	–	–	–	–	–	–	–	–	–	–	–	–	–	–	–
C/C(=N\NC(=N)N)c1ccc(NC(=O)c2ccc3c(c2)OCCN3C)cc1	16 µg/mL (≈ 43.7 µM)	–	–	–	–	–	–	–	–	–	–	–	–	–	–	–	–	–
C/C(=N\NC(=N)N)c1ccc(NC(=O)c2cccc(Oc3ccccc3)c2)cc1	16 µg/mL (≈ 41.3 µM)	–	–	–	–	–	–	–	–	–	–	–	–	–	–	–	–	–
CC(=O)Oc1ccccc1C(=O)Nc1ccc(/C(C)=N/NC(=N)N)cc1	> 32 µg/mL	–	–	–	–	–	–	–	–	–	–	–	–	–	–	–	–	–
CCCCCCOc1ccc(NC(=O)Nc2ccc(/C(C)=N/NC(=N)N)cc2)cc1	8 µg/mL (≈ 19.5 µM)	8 µg/mL (≈ 19.5 µM)	8 µg/mL (≈ 19.5 µM)	16 µg/mL (≈ 39 µM)	4 µg/mL (≈ 9.74 µM)	4 µg/mL (≈ 9.74 µM)	4 µg/mL (≈ 9.74 µM)	8 µg/mL (≈ 19.5 µM)	8 µg/mL (≈ 19.5 µM)	16 µg/mL (≈ 39 µM)	8 µg/mL (≈ 19.5 µM)	8 µg/mL (≈ 19.5 µM)	8 µg/mL (≈ 19.5 µM)	8 µg/mL (≈ 19.5 µM)	Active	Active	Active	Active
C/C(=N\NC(=N)N)c1ccc(NC(=O)Cc2ccc(F)cc2)cc1	16 µg/mL (≈ 48.9 µM)	–	–	–	–	–	–	–	–	–	–	–	–	–	–	–	–	–
COc1ccc(C(=O)Nc2ccc(/C(C)=N/NC(=N)N)cc2)cc1OC	16 µg/mL (≈ 45 µM)	–	–	–	–	–	–	–	–	–	–	–	–	–	–	–	–	–
C/C(=N\NC(=N)N)c1ccc(NC(=O)Nc2ccc(I)cc2)cc1	10 µg/mL (≈ 22.9 µM)	–	–	–	–	–	–	–	–	–	–	–	–	–	–	–	–	–
CCCCCCCCCOc1ccc(NC(=O)Nc2ccc(/C(C)=N/NC(=N)N)cc2)cc1	32 µg/mL (≈ 70.7 µM)	32 µg/mL (≈ 70.7 µM)	64 µg/mL (≈ 141 µM)	64 µg/mL (≈ 141 µM)	32 µg/mL (≈ 70.7 µM)	32 µg/mL (≈ 70.7 µM)	16 µg/mL (≈ 35.4 µM)	32 µg/mL (≈ 70.7 µM)	32 µg/mL (≈ 70.7 µM)	32 µg/mL (≈ 70.7 µM)	16 µg/mL (≈ 35.4 µM)	16 µg/mL (≈ 35.4 µM)	32 µg/mL (≈ 70.7 µM)	32 µg/mL (≈ 70.7 µM)	Active	Active	Active	Active
CCCCCCCCOc1ccc(NC(=O)Nc2ccc(/C(C)=N/NC(=N)N)cc2)cc1	32 µg/mL (≈ 73 µM)	16 µg/mL (≈ 36.5 µM)	32 µg/mL (≈ 73 µM)	32 µg/mL (≈ 73 µM)	16 µg/mL (≈ 36.5 µM)	32 µg/mL (≈ 73 µM)	16 µg/mL (≈ 36.5 µM)	16 µg/mL (≈ 36.5 µM)	16 µg/mL (≈ 36.5 µM)	16 µg/mL (≈ 36.5 µM)	16 µg/mL (≈ 36.5 µM)	32 µg/mL (≈ 73 µM)	16 µg/mL (≈ 36.5 µM)	32 µg/mL (≈ 73 µM)	Active	Active	Active	Active
C/C(=N\NC(=N)N)c1ccc(NC(=O)Cc2cc(F)cc(F)c2)cc1	16 µg/mL (≈ 46.3 µM)	–	–	–	–	–	–	–	–	–	–	–	–	–	–	–	–	–
CCC(CC)COc1ccc(NC(=O)Nc2ccc(/C(C)=N/NC(=N)N)cc2)cc1	–	–	–	–	128 µg/mL (≈ 312 µM)	–	–	–	–	–	–	–	–	–	Active	Active	Active	Active
CCCCCCCOc1ccc(NC(=O)Nc2ccc(/C(C)=N/NC(=N)N)cc2)cc1	16 µg/mL (≈ 37.7 µM)	8 µg/mL (≈ 18.8 µM)	8 µg/mL (≈ 18.8 µM)	16 µg/mL (≈ 37.7 µM)	16 µg/mL (≈ 37.7 µM)	16 µg/mL (≈ 37.7 µM)	8 µg/mL (≈ 18.8 µM)	8 µg/mL (≈ 18.8 µM)	16 µg/mL (≈ 37.7 µM)	16 µg/mL (≈ 37.7 µM)	8 µg/mL (≈ 18.8 µM)	8 µg/mL (≈ 18.8 µM)	16 µg/mL (≈ 37.7 µM)	16 µg/mL (≈ 37.7 µM)	Active	Active	Active	Active
C/C(=N\NC(=N)N)c1ccc(NC(=O)c2cc(C)oc2C)cc1	24 µg/mL (≈ 76.6 µM)	–	–	–	–	–	–	–	–	–	–	–	–	–	–	–	–	–
C/C(=N\NC(=N)N)c1ccc(NC(=O)c2cc(F)c(F)c(F)c2)cc1	16 µg/mL (≈ 45.8 µM)	–	–	–	–	–	–	–	–	–	–	–	–	–	–	–	–	–
CC(=O)NC[C@H]1CN(c2ccc(N3CCOCC3)c(F)c2)C(=O)O1 [LINEZOLID]	–	–	32 µg/mL (≈ 94.9 µM)	32 µg/mL (≈ 94.9 µM)	–	16 µg/mL (≈ 47.4 µM)	–	32 µg/mL (≈ 94.9 µM)	–	16 µg/mL (≈ 47.4 µM)	–	8 µg/mL (≈ 23.7 µM)	–	16 µg/mL (≈ 47.4 µM)	–	–	–	–
C/C(=N\NC(=N)N)c1ccc(NC(=O)Nc2ccc(OCC3CCC3)cc2)cc1	16 µg/mL (≈ 40.6 µM)	16 µg/mL (≈ 40.6 µM)	16 µg/mL (≈ 40.6 µM)	32 µg/mL (≈ 81.1 µM)	16 µg/mL (≈ 40.6 µM)	16 µg/mL (≈ 40.6 µM)	16 µg/mL (≈ 40.6 µM)	32 µg/mL (≈ 81.1 µM)	16 µg/mL (≈ 40.6 µM)	16 µg/mL (≈ 40.6 µM)	16 µg/mL (≈ 40.6 µM)	16 µg/mL (≈ 40.6 µM)	16 µg/mL (≈ 40.6 µM)	32 µg/mL (≈ 81.1 µM)	Active	Active	Active	Active
C/C(=N\NC(=N)N)c1ccc(NC(=O)Nc2ccc(OC3CCCC3)cc2)cc1	–	–	–	–	64 µg/mL (≈ 162 µM)	64 µg/mL (≈ 162 µM)	64 µg/mL (≈ 162 µM)	128 µg/mL (≈ 324 µM)	–	–	–	–	–	–	Active	Active	Active	Active
